This is a sample that favours compounds with a hit; in the whole collection about 4.5% have one here.
CHOP inh: inhibitors of CHOP induction in ER stress response; CHO-K1 CHOP-promoter luciferase, tunicamycin-induced, 15-18 h; inhibition, % at 10 µM; 220,000 tested, 3.8% active;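 active means compounds that reduced the stress-induced luciferase reporter signal by more than about 70% of percent inhibition, limit read from the data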;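 further: 0% = tunicamycin plus vehicle and 100% = wells without tunicamycin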
CHOP UPR activ: apoptotic UPR (CHOP) activation; CHO-CHOP luciferase reporter, luminescence; percent of tunicamycin response over DMSO baseline; activation, % at 10 µM; 330,000 tested, 0.34% active;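 active means at 10 µM dose, activation of 40% or more, normalized to positive control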;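 further: 100% = tunicamycin at 10 µg/mL and 0% = DMSO alone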
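assay system = CHO CHOP reporter cells | amount = 500 CHO-CHOP cells per well | buffer or medium = F12 with 10% FBS | incubation = 16-18 h cell attachment, then 6 h compound exposure, 37 °C | detection = luminescence read with Steady-Glo | read-out = percent activation relative to tunicamycin control | controls = tunicamycin high control, DMSO low control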
NS3 helicase inh: HCV NS3 helicase inhibition; 290,000 tested, 0.56% active; NS3 helicase DNA unwinding, Cy5 molecular beacon fluorescence; inhibition, % at 10.9 µM; AID 1800;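 active means inhibition above the mean of all tested compounds plus 3 SD, set per campaign, cut at about 35% in these data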;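 further: 0% = DMSO wells and 100% = thioflavine S control wells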
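assay system = NS3 helicase fragment of HCV | buffer or medium = MOPS pH 6.5, MgCl2, DTT, Tween20, BSA | timing = 60 min unwinding reaction at 25 °C after ATP addition | signal = Cy5 beacon fluorescence read at start and 1 h | read-out basis = % inhibition of unwinding | control set = low DMSO, high thioflavine S at 110 µM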
p97 inhibitor: human p97 ATPase inhibition; recombinant p97 ATPase, Kinase-Glo ATP luminescence, 3 h; 220,000 tested, 0.42% active; P55072; inhibition, % at 8 µM; in the data active means inhibition above about 15%;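 further: 0% = DMSO vehicle and 100% = wells lacking enzyme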
Target sequence (P55072 whole entry, looked up): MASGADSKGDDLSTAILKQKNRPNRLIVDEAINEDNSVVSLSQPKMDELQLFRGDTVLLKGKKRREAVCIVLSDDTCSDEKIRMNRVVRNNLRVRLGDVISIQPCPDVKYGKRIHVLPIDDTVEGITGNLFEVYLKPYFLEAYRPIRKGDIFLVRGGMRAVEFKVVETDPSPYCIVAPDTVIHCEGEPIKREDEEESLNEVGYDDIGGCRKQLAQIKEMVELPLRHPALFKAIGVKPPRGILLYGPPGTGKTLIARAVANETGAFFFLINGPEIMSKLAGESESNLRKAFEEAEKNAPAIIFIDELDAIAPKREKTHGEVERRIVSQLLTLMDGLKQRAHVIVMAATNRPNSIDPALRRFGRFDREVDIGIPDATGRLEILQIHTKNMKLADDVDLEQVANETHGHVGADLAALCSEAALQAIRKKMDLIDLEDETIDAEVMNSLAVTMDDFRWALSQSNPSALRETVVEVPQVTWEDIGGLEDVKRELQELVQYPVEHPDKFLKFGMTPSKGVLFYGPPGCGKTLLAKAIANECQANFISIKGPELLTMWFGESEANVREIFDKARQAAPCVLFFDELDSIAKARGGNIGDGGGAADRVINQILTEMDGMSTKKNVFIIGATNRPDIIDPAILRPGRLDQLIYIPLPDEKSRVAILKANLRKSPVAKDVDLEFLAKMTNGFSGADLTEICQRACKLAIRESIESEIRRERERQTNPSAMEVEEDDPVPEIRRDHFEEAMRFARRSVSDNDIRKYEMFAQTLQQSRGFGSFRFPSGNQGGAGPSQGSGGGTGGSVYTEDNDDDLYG
UPR XBP1 act: activators of adaptive arm of unfolded protein response (XBP1). AID 463104. 330,000 tested, 0.33% active. activation, % at 20 µM. CHO-XBP1 luciferase reporter, IRE1-XBP1 UPR activation, luminescence; percent of tunicamycin response, DMSO as zero;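 active means versus positive control, 20 µM dose yields 30% or more activation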;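 further: 100% = tunicamycin at 10 µg/mL and 0% = DMSO only wells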
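Assay system: CHO-XBP1 luciferase reporter cells; Schedule: 6 h treatment, 37 °C; Detection: glow luminescence from Steady-Glo reagent; Benchmarks: high control tunicamycin 10 µg/mL final, low control DMSO vehicle only.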
PfM18AAP inh-1: blocks P. falciparum M18 aspartyl aminopeptidase | recombinant PfM18AAP, H-Glu-NHMec fluorogenic cleavage | 290,000 tested, 1.2% active | inhibition, % at 7.35 µM;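 active means inhibition above the campaign mean inhibition over all tested compounds plus 3 SD, cut at about 28% in these data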;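 further: 0% = plate median of test compound wells and 100% = 2 mM ZnCl2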
PfM18AAP inh-2: PfM18AAP inhibition, confirmation; AID 2170; inhibition, % at 7.35 µM; shares compounds with PfM18AAP inh-1; recombinant PfM18AAP, H-Glu-NHMec fluorogenic cleavage; 2,400 tested, 28% active;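 active means mean inhibition over replicate wells above the hit cutoff set for the earlier primary screen, cut at about 29% in these data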;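 further: 0% = median of test compound wells and 100% = 2 mM ZnCl2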
CTSL1 confirm: counter-screen for PFM18AAP inhibitors: confirmation of human cathepsin L inhibitors; shares compounds with PfM18AAP inh-1; purified cathepsin L1, Z-Leu-Arg-MCA fluorescence; inhibition, % at 5.96 µM; 2,400 tested, under 10 active;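 active means average inhibition across replicates above the hit cutoff set in the earlier primary screen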;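 further: 0% = median of test compound wells and 100% = Z-Phe-Ala-diazomethylketone 1 µM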
* hit, by the source's call; . = no result shown; ! = not active in a repeat.

SMILES	CHOP inh	CHOP UPR activ	NS3 helicase inh	p97 inhibitor	UPR XBP1 act	PfM18AAP inh-1	PfM18AAP inh-2	CTSL1 confirm
O=C(Nc1ccc(Br)cc1)Nn1cnnc1	.	0.4	-6.1	.	1.1	73.3*	56.3*	-2.2
O=C1CCCCCCC1Sc1ccccc1[N+](=O)[O-] (centres undefined)	82.9*	-0.7	5.2	-3.9	-2.2	38.1*	-47.8	-0.1
Cc1nc2ccccc2n1Cc1n[nH]c(=S)n1-c1ccc(Cl)cc1	21.7	0.8	0.1	1.2	-0.7	38.8*	-2.6	-0.3
Cc1cc(=S)[nH]c(=S)[nH]1	-9.8	-1.2	16.9	10.8	-1.8	38.0*	-9.1	4.5
CC(C)(C)c1ccc(/C=N/Nc2nncn2N)cc1	.	0.9	-3.5	.	4.0	51.0*	-18.3	-1.2
Cc1ccc(C(=O)N2CCN(C34CC5CC(CC(C5)C3)C4)CC2)o1	.	1.7	-2.1	.	-3.3	2.9	.	.
O=C(N/N=C1\CCCc2c1[nH]c1ccc(Cl)cc21)c1ccncc1	.	2.3	.	.	0.7	.	.	.
Nc1cc(-c2ccccc2)ccc1O	22.5	2.1	13.8	9.7	3.6	35.1*!	15.2	-3.2
COc1ccc(/C(=N\Nc2ccccc2C(=O)O)c2ccccc2)cc1	1.7	3.8	-2.0	-2.0	5.0	38.3*	-11.7	-0.3
CC(=O)Nc1ccc(S(=O)(=O)NNc2ccc([N+](=O)[O-])cc2)cc1	.	1.1	-8.9	.	0.3	46.5*	-12.7	2.2
N#Cc1ccc(OCC(=O)OCC(=O)NC2CC2)cc1	.	-2.2	.	.	-0.3	.	.	.
CCCOc1ccc(N2C(=O)CC(N3CCN(c4ccc([N+](=O)[O-])cc4)CC3)C2=O)cc1 (centres undefined)	.	0.0	-26.7	.	-6.9	-0.9	.	.
COc1ccccc1C1C2=C(N=c3s/c(=C/c4cccc(OCC(=O)O)c4)c(=O)n31)c1ccccc1CC2 (centres undefined)	53.5	.	18.5	3.5	.	36.5*	-33.5	-2.2
CSc1nc(N)nc2c1ncn2CC(=O)Nc1ccc(C)c(C)c1	.	0.2	.	.	-3.2	.	.	.
COc1ccc(OCC(=O)NNC(=S)NC(=O)c2ccc([N+](=O)[O-])cc2)cc1	.	0.8	8.3	.	-3.7	33.1*	-2.8	2.5
O=C(Cc1cccs1)N1CCN(S(=O)(=O)c2ccc(Cl)c(C(F)(F)F)c2)CC1	.	-2.9	.	.	-1.4	.	.	.
CC1C=CCC2C(=O)N(c3cccc(C(=O)NCc4ccccc4)c3)C(=O)C12 (centres undefined)	.	-0.4	11.8	.	5.0	-0.9	.	.
O=C(C1CCN(S(=O)(=O)c2cc(Cl)ccc2Cl)CC1)N1CCCC1	.	-0.2	20.1	.	-0.3	-3.7	.	.
CC(C)CC(=O)N1CCC(N(CCc2ccccc2)Cc2ccccc2)CC1	.	0.3	6.7	.	-5.5	2.7	.	.
Oc1ccc(N2CCN(Cc3c(-c4ccccc4)nc4ccccn34)CC2)cc1	.	7.0	0.3	.	-1.4	34.4*	-28.1	-10.1
S=C1NC(c2ccccc2)N2C(=S)NC(c3ccccc3)N12 (centres undefined)	17.8	7.9	-7.5	2.5	2.3	38.1*	-42.5	-0.8
CC(C)c1[nH]nc2c1C(C1C=CCCC1)C(C#N)=C(N)O2 (centres undefined)	22.3	0.5	-4.8	-10.2	-3.6	-1.1	.	.
c1cc(SSc2ccncc2)ccn1	.	-1.5	9.3	.	-0.8	62.0*	50.4*	-1.0
CN1C(=O)C2(NC(=O)c3ccccc3N2C)c2ccccc21 (centres undefined)	-20.2	0.2	-5.4	2.4	-1.9	12.4	.	.
Cc1cccc(NC(=O)C2Cc3ccccc3O/C2=N\O)c1 (centres undefined)	.	0.9	-3.8	.	-3.7	2.4	.	.
SMILES	CHOP inh	CHOP UPR activ	NS3 helicase inh	p97 inhibitor	UPR XBP1 act	PfM18AAP inh-1	PfM18AAP inh-2	CTSL1 confirm
Cc1cc2cc(CNS(=O)(=O)c3ccc4ccccc4c3)ccc2n1C	58.1	-1.8	2.5	-0.1	-1.5	3.7	.	.
CC(=O)NNC(=S)NC(=O)c1cccc([N+](=O)[O-])c1	32.4	1.5	6.3	1.6	-4.6	46.8*	27.0	-1.3
CCCOc1ccc(C(=O)C(CN2CCCC2)c2ccccc2)cc1 (centres undefined)	-56.7	.	-7.4	-1.9	.	4.2	.	.
CCn1c2ccccc2c2cc(C#N)c(N)nc21	.	-2.7	.	.	2.6	.	.	.
c1ccc2sc(NN=C3CCCCCC3)nc2c1	39.7	-1.3	-7.1	-1.2	-5.3	33.4*	-35.3	0.2
O=C(O)c1ccc(N/N=C/c2c(F)cccc2Cl)cc1	.	-7.6	7.4	.	-8.9	38.6*	-9.1	5.4
CC(=O)NNC(=O)CN1C(=O)/C(=C/c2ccccc2)SC1=S	2.8	-0.7	-7.2	4.9	-1.1	34.5*	-29.5	4.3
COc1ccc(NC(=S)N2CCC(C(=O)c3ccc(OC)cc3)CC2)cc1	.	0.7	7.4	.	-3.8	2.8	.	.
O=C(NNC(=O)C1CCN(S(=O)(=O)c2ccccc2)CC1)c1ccccc1O	.	1.2	-0.7	.	-2.9	39.5*	-8.4	-6.8
CC(Sc1ccccc1)C(=O)N1CCN(S(=O)(=O)c2ccccc2F)CC1 (centres undefined)	.	1.1	2.1	.	-4.0	-5.8	.	.
COC(=O)c1c(NC(=O)CN2CCC3(O)CCCCC3C2c2ccccc2OC)sc(C)c1C (centres undefined)	17.9	-0.4	8.3	2.7	0.6	10.2	.	.
CCCn1c(=N)n(CC(=O)c2ccc([N+](=O)[O-])cc2)c2ccccc21	0.1	-1.9	-8.0	4.2	-0.3	-2.1	.	.
COc1ccc(-n2nc(C(=O)NCC(=O)NCCC3=CCCCC3)c3ccccc3c2=O)cc1OC	.	1.6	-10.8	.	-6.9	6.2	.	.
Cc1cc(=O)n2[nH]c(N)c(N=Nc3ccccc3)c2n1	19.0	.	-2.4	3.1	.	41.5*	32.2*	7.8
O=C(CSc1n[nH]c(-c2ccccc2)n1)c1ccc(O)c(O)c1	-30.9	2.1	-0.8	8.3	1.2	59.7*	36.1*	0.3
COc1ccc(O)c(/C=N/c2sc(C)c(C)c2C#N)c1	31.8	2.0	6.5	3.3	0.0	42.4*	-23.3	-1.2
O=c1[nH]nc(CNc2ccc(O)cc2)c2ccccc12	9.4	-0.7	22.1	1.4	-1.4	35.0*	-18.4	-0.3
FC(F)(F)c1cccc(NC(=S)Nc2ccc(Cl)c(Cl)c2)c1	22.6	16.4	3.1	8.8	1.2	-4.2	.	.
COCC(C)NC(=O)NC1(C(F)(F)F)Oc2ccc(Cl)cc2O1 (centres undefined)	-7.3	1.8	3.9	0.8	6.3	79.5*	66.1*	2.7
